Like-named read-outs stand apart in the source and are kept apart here.
How the values were obtained:
[1] = system: SNI mice; assay: Spared nerve injury; format: in vivo; conditions: for anti-allodynic effect, mechanical thresholds versus vehicle: systemic (subcutaneous) administration to SNI mice
In short: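 Spared nerve injury under isoflurane: two sciatic branches ligated and transected, sural nerve intact; mice tested 7–14 days later. Test compound (10, 20 or 30 mg/kg) or vehicle (saline, cyclodextrin, kolliphor) given subcutaneously, random assignment. Hindpaw von Frey thresholds by up-down method at 1, 24, 48 h. Thresholds normalized to each mouse's post-SNI baseline; n = 5–10; ANOVA with Dunnett's test.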

[2] = Pharmacokinetics in male CD-1 mice, plasma and brain; format: in vivo; conditions: 10 mg/kg subcutaneous
[3] = target: human σ2 receptor (Homo sapiens, UniProt Q5BJF2); assay: Competition binding of [3H]-DTG in Expi293 membranes expressing σ2 receptor; conditions: for Selectivity (σ1/σ2): ratio of σ1 Ki to σ2 Ki
Sequence of human σ2 receptor (Q5BJF2 whole entry): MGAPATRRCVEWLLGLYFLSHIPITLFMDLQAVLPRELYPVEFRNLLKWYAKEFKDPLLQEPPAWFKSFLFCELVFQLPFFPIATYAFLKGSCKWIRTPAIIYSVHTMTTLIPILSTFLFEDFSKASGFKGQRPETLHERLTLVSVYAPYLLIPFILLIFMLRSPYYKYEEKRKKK
In short: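 σ2-expressing Expi293 membranes were made by osmotic lysis (20 mM HEPES pH 7.5, 2 mM MgCl2), spun at 20,000 × g, and kept in 50 mM Tris pH 8.0 at −80 °C. Assay buffer: 50 mM Tris pH 8.0, 0.1% BSA, 10 nM [3H]-DTG and graded competitor; 37 °C, 90 min. 10 μM haloperidol set nonspecific binding. Filtration, scintillation counting; Ki by Cheng-Prusoff using measured probe Kd.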

[4] = system: σ2 mutants (His21, Gln77); assay: Competition binding in σ2 receptor mutants disrupting water coordination; parameters: species or system human
In short: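 Expi293 membranes carrying wild-type or mutant σ2 (lysed osmotically in 20 mM HEPES pH 7.5, 2 mM MgCl2; pellet at 20,000 × g), in 50 mM Tris pH 8.0, 0.1% BSA, with 10 nM [3H]-DTG and graded competitor. Incubated 37 °C, 90 min, shaking. Filtered on PEI-soaked glass fibre, scintillation counted. Nonspecific binding with 10 μM haloperidol. Ki by Cheng-Prusoff; three technical replicates, mean ± SEM.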

[5] = system: mice; assay: Rotarod; format: in vivo; conditions: 1 hour or 24 hours post-injection; Z1665845742 10 mg/kg, Z4857158944 20 mg/kg, Z4446724338 10 mg/kg
[6] = target: σ1 receptor (Homo sapiens, UniProt Q99720); assay: Competition binding versus σ1 receptor; conditions: read-out: Ki (nM) σ1
Sequence of σ1 receptor (Q99720 whole entry, species assumed): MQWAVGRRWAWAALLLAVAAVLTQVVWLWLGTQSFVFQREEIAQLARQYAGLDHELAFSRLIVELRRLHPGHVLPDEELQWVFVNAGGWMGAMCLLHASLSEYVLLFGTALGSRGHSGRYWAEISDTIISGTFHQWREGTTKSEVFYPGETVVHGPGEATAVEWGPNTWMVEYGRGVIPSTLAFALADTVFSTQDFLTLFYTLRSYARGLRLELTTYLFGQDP

[7] = read-out: Ki (nM) σ2, competition with 10 nM [3H]-DTG

SMILES | Ki [6] | Selectivity (σ1/σ2) [3] | Ki [3, 7] | further results
COc1cccc2c1CCCC2CCCN1CCN(C2CCCCC2)CC1 (stereo not shown) [PB28, reference compound] | – | – | – | mice in which anti-allodynic effects were observed ([1]; systemic injection, 30 mg/kg): 60%; AUC0→t (AUClast) ([2]; brain): 229000 ng·min/mL (g); AUC0→∞ (AUCinf_obs) ([2]; brain): 240000 ng·min/mL (g); Cmax ([2]; brain): 948 ng/mL (g); Kel (Lambda_z) ([2]; brain): 0.00706 min⁻¹; T1/2 (HL_Lambda_z) ([2]; brain): 98.1 min; Tmax ([2]; brain): 60 min; AUC0→t (AUClast) ([2]; plasma): 8640 ng·min/mL (g); AUC0→∞ (AUCinf_obs) ([2]; plasma): 45900 ng·min/mL (g); Cmax ([2]; plasma): 42 ng/mL (g); Kel (Lambda_z) ([2]; plasma): 0.000937 min⁻¹; T1/2 (HL_Lambda_z) ([2]; plasma): 740 min; Tmax ([2]; plasma): 60 min
CCCN1CCC=C(c2cc(-c3ccc(C)cc3)no2)C1 [PD-144418] | – | – | – | anti-allodynic effect, mechanical thresholds versus vehicle [1]: anti-allodynia; anti-allodynia 24 or 48 hours post-injection ([1]; tested at 1, 24 and 48 hours after dosing): not sustained
c1ccc(CCCN2CCC(c3nnc4ccccn34)CC2)cc1 [Z163048780] | – | – | – | Ki ([3]; read-out: σ2 Ki (affinity)): > 10000 nM
C1=C(c2c[nH]c3ccccc23)CCN(CCCc2ccccc2)C1 [Z295861754] | – | – | – | decrease in σ2 affinity ([3]; versus parent Z1241145220): 8 fold
C1=C(c2c[nH]c3ncccc23)CCN(CCCc2ccccc2)C1 [Z1241145220] | – | – | – | Ki ([3]; read-out: σ2 Ki (affinity)): 3.7 nM; reduction of affinity on mutation ([4]; Gln77 mutant versus wild-type σ2): about 10 fold; reduction of affinity on mutation ([4]; His21 mutant versus wild-type σ2): about 10 fold
OC(CCc1ccccc1)CN1CCC(c2nnc3ccccn23)CC1 (stereo not shown) [Z1665798906] | – | – | – | σ2 activity in words [3]: σ2 inactive
OC(CCc1ccccc1)CN1CC=C(c2c[nH]c3ncccc23)CC1 (stereo not shown) [Z1665845742] | – | – | – | selectivity for σ2 over σ1 [3]: 47 fold; Ki ([3]; read-out: σ2 Ki (affinity)): 5 nM; anti-allodynic effect, mechanical thresholds versus vehicle [1]: anti-allodynic; AUC0→t (AUClast) ([2]; brain): 436000 ng·min/mL (g); AUC0→∞ (AUCinf_obs) ([2]; brain): 509000 ng·min/mL (g); Cmax ([2]; brain): 3150 ng/mL (g); Kel (Lambda_z) ([2]; brain): 0.000928 min⁻¹; T1/2 (HL_Lambda_z) ([2]; brain): 747 min; Tmax ([2]; brain): 20 min; AUC0→t (AUClast) ([2]; plasma): 99000 ng·min/mL (g); AUC0→∞ (AUCinf_obs) ([2]; plasma): 112000 ng·min/mL (g); Cmax ([2]; plasma): 968 ng/mL (g); Kel (Lambda_z) ([2]; plasma): 0.00374 min⁻¹; T1/2 (HL_Lambda_z) ([2]; plasma): 185 min; Tmax ([2]; plasma): 20 min; sedation or motor impairment on the rotarod [5]: No sedation or motor impairment
N/C(=N\Cc1ccc(F)cc1Br)NCC1CCC1 [ZINC000170908795] | 32.7 nM | 4.9 | 6.7 nM | –
Cc1ccc([C@H]2CCN(CC3(O)CCC3)C2)c(C)c1 [ZINC000348332392] | 2.9 nM | 0.1 | 33.7 nM | –
C[C@@H](c1ccccc1)[C@@H](O)CN1CCC(c2c[nH]c3ncccc23)CC1 [ZINC000450573233] | 128 nM | 30 | 4.3 nM | –
C[C@@H](C(=O)N(C)Cc1cccc(F)c1)N1CC=C(c2c[nH]c3ncccc23)CC1 [ZINC000533478938] | 1470 nM | 43 | 34.5 nM | –
Cc1ccc(CCC2CCN(C(=O)CN3C[C@@H]4CC[C@@H](O)[C@H]4C3)CC2)cc1 [ZINC000544117725] | 16.2 nM | 1.6 | 10 nM | –
CC1CCC(O)(CN2CC(Cc3ccc(F)c(F)c3)C2)CC1 (stereo not shown) [ZINC000548355486] | 4.9 nM | 2 | 2.4 nM | –
Cc1ccc(CC2CN(CC3(O)CCSCC3)C2)cc1 [ZINC000656714762] | 4.6 nM | 0.1 | 67.8 nM | –
CC(C)(NCc1ccc2c(c1)OCCO2)[C@H](O)c1ccccc1 [ZINC000895657866] | 990 nM | 46 | 21.4 nM | –
O[C@@]1(CNCc2cccc3c2OCC3)CCc2ccccc21 [ZINC000921927365] | 1190 nM | 18 | 67.3 nM | –
CC(C)CCO[C@@H]1CCN(C[C@H]2CC3(CCCCC3)CO2)C1 [ZINC001196519317] | 13.4 nM | 5.6 | 2.4 nM | –
Fc1c(CN2CCN(C[C@@H]3CCCO3)CC2)ccc(Br)c1Cl [ZINC001237901728] | 1.6 nM | 0.1 | 27 nM | –
O[C@@H](COCc1ccccc1F)CN1CC(Cc2ccccc2C(F)(F)F)C1 [ZINC001254761628] | 53 nM | 11.3 | 4.7 nM | –
CC[C@@H](CO)N1CCC(CCc2ccc(F)cc2F)CC1 [ZINC001460312963] | 1.7 nM | 0.3 | 5.2 nM | –
